Laboratory results as given in ChEMBL document CHEMBL1649269, “In vitro activities of three new dihydrofolate reductase inhibitors against clinical isolates of gram-positive bacteria” (2009).
Values after ≈ are worked out from the molar mass of the structure shown.

Assays:
[1] = tested on: Streptococcus sp. 'group B'; experiment: Antimicrobial activity against Group B Streptococcus assessed as susceptible isolates by agar dilution method; format: functional
Procedure, shortened: (§1)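 Clinical isolates of beta-hemolytic streptococci, S. mitis and S. pneumoniae were tested by CLSI methodology, with Mueller-Hinton medium supplemented with 5% lysed horse blood. S. aureus ATCC 29213 and S. pneumoniae ATCC 49619 served as control strains. The percentage of susceptible isolates was derived from CLSI breakpoints.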

[2] = tested on: Streptococcus sp. 'group B'; experiment: Antimicrobial activity against Group B Streptococcus by agar dilution method; format: functional; procedure, shortened: as §1
Staphylococcus [3] = experiment: Antimicrobial activity against Coagulase-negative Staphylococcus by agar dilution method; format: functional
Procedure, shortened: (§2)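 CLSI agar dilution MIC testing of clinical isolates of staphylococci and Listeria. S. aureus ATCC 29213 and S. pneumoniae ATCC 49619 served as control strains. The percentage of susceptible isolates was calculated from CLSI breakpoints.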

Staphylococcus aureus [4] = experiment: Antimicrobial activity against vancomycin-resistant Staphylococcus aureus by agar dilution method; format: functional
Procedure, shortened: (§3)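 Clinical S. aureus isolates classed as hVISA or VISA by population analysis profiling. MICs by CLSI agar dilution, with S. aureus ATCC 29213 as control strain.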

Streptococcus pneumoniae [5] = experiment: Antimicrobial activity against Streptococcus pneumoniae assessed as susceptible isolates by agar dilution method; format: functional; procedure, shortened: as §1
Staphylococcus aureus [6] = experiment: Antimicrobial activity against methicillin-sensitive Staphylococcus aureus by agar dilution method; format: functional
Procedure, shortened: (§4)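 MICs against clinical MRSA or MSSA isolates by CLSI agar dilution, with S. aureus ATCC 29213 as control strain. Percentage of susceptible isolates was calculated from the MICs using CLSI breakpoints.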

Listeria monocytogenes [7] = experiment: Antimicrobial activity against Listeria monocytogenes by agar dilution method; format: functional; procedure, shortened: as §2
[8] = tested on: Streptococcus sp. 'group A'; experiment: Antimicrobial activity against Group A Streptococcus assessed as susceptible isolates by agar dilution method; format: functional; procedure, shortened: as §1
Staphylococcus [9] = experiment: Antimicrobial activity against Coagulase-negative Staphylococcus assessed as susceptible isolates by agar dilution method; format: functional; procedure, shortened: as §2
Corynebacterium sp. [10] = experiment: Antimicrobial activity against Corynebacterium spp. by agar dilution method; format: functional
[11] = Antimicrobial activity against Group G Streptococcus by agar dilution method; format: functional; conditions: Streptococcus sp. 'group G'; procedure, shortened: as §1
[12] = Antimicrobial activity against Group C Streptococcus by agar dilution method; format: functional; conditions: Streptococcus sp. 'group C'; procedure, shortened: as §1
Streptococcus mitis [13] = experiment: Antimicrobial activity against Streptococcus mitis assessed as susceptible isolates by agar dilution method; format: functional; conditions: in the assay text read “broth dilution method” for “agar dilution method”; procedure, shortened: as §1
Corynebacterium sp. [14] = experiment: Antimicrobial activity against Corynebacterium spp. assessed as susceptible isolates by agar dilution method; format: functional
Staphylococcus aureus [15] = experiment: Antimicrobial activity against Heterovancomycin-resistant Staphylococcus aureus by agar dilution method; format: functional; procedure, shortened: as §3
Streptococcus mitis [16] = experiment: Antimicrobial activity against Streptococcus mitis by broth dilution method
[17] = Antimicrobial activity against Group C Streptococcus assessed as susceptible isolates by agar dilution method; format: functional, Streptococcus sp. 'group C'; procedure, shortened: as §1
Listeria monocytogenes [18] = experiment: Antimicrobial activity against Listeria monocytogenes assessed as susceptible isolates by agar dilution method; format: functional; procedure, shortened: as §2
[19] = Antimicrobial activity against Group G Streptococcus assessed as susceptible isolates by agar dilution method; format: functional, Streptococcus sp. 'group G'; procedure, shortened: as §1
Staphylococcus aureus [20] = experiment: Antimicrobial activity against methicillin-sensitive Staphylococcus aureus assessed as susceptible isolates by agar dilution method; format: functional; procedure, shortened: as §4
[21] = tested on: Streptococcus sp. 'group A'; experiment: Antimicrobial activity against Group A Streptococcus by agar dilution method; format: functional; procedure, shortened: as §1
Staphylococcus aureus [22] = experiment: Antimicrobial activity against methicillin-resistant Staphylococcus aureus by agar dilution method; format: functional; procedure, shortened: as §4
Streptococcus pneumoniae [23] = experiment: Antimicrobial activity against Streptococcus pneumoniae by agar dilution method; format: functional; procedure, shortened: as §1
Staphylococcus aureus [24] = experiment: Antimicrobial activity against vancomycin-resistant Staphylococcus aureus assessed as susceptible isolates by agar dilution method; format: functional
Staphylococcus aureus [25] = experiment: Antimicrobial activity against Heterovancomycin-resistant Staphylococcus aureus assessed as susceptible isolates by agar dilution method; format: functional
Staphylococcus aureus [26] = experiment: Antimicrobial activity against methicillin-resistant Staphylococcus aureus assessed as susceptible isolates by agar dilution method; format: functional; procedure, shortened: as §4

COc1cc(Cc2cnc(N)nc2N)cc(/C=C/C(=O)N2N=Cc3ccccc3C2c2cnc(N(C)C)nc2)c1OC (stereo not given)
Activity [1]: 100%
MIC [2]: 0.06 µg/mL (≈ 0.106 µM)
MIC50 [2]: 0.06 µg/mL (≈ 0.106 µM)
MIC90 [2]: 0.12 µg/mL (≈ 0.212 µM)
MIC50 (Staphylococcus [3]): 0.06 µg/mL (≈ 0.106 µM)
MIC90 (Staphylococcus [3]): 8 µg/mL (≈ 14.1 µM)
MIC50 (Staphylococcus aureus [4]): 0.25 µg/mL (≈ 0.442 µM)
MIC90 (Staphylococcus aureus [4]): 0.5 µg/mL (≈ 0.884 µM)
Activity (Streptococcus pneumoniae [5]): 100%
MIC50 (Staphylococcus aureus [6]): 0.03 µg/mL (≈ 0.053 µM)
MIC90 (Staphylococcus aureus [6]): 0.03 µg/mL (≈ 0.053 µM)
MIC (Listeria monocytogenes [7]): 0.03 µg/mL (≈ 0.053 µM)
MIC50 (Listeria monocytogenes [7]): 0.03 µg/mL (≈ 0.053 µM)
MIC90 (Listeria monocytogenes [7]): 0.03 µg/mL (≈ 0.053 µM)
Activity [8]: 100%
Activity (Staphylococcus [9]): 86%
MIC50 (Corynebacterium sp. [10]): 0.12 µg/mL (≈ 0.212 µM)
MIC90 (Corynebacterium sp. [10]): 4 µg/mL (≈ 7.07 µM)
MIC [11]: 0.06 µg/mL (≈ 0.106 µM)
MIC50 [11]: 0.06 µg/mL (≈ 0.106 µM)
MIC90 [11]: 0.06 µg/mL (≈ 0.106 µM)
MIC50 [12]: 0.06 µg/mL (≈ 0.106 µM)
MIC90 [12]: 0.06 µg/mL (≈ 0.106 µM)
Activity (Streptococcus mitis [13]): 100%
Activity (Corynebacterium sp. [14]): 83%
MIC50 (Staphylococcus aureus [15]): 0.25 µg/mL (≈ 0.442 µM)
MIC90 (Staphylococcus aureus [15]): 0.25 µg/mL (≈ 0.442 µM)
MIC50 (Streptococcus mitis [16]): 0.03 µg/mL (≈ 0.053 µM)
Activity [17]: 100%
Activity (Listeria monocytogenes [18]): 100%
Activity [19]: 100%
Activity (Staphylococcus aureus [20]): 100%
MIC [21]: 0.06 µg/mL (≈ 0.106 µM)
MIC50 [21]: 0.06 µg/mL (≈ 0.106 µM)
MIC90 [21]: 0.06 µg/mL (≈ 0.106 µM)
MIC50 (Staphylococcus aureus [22]): 0.06 µg/mL (≈ 0.106 µM)
MIC90 (Staphylococcus aureus [22]): 0.25 µg/mL (≈ 0.442 µM)
MIC50 (Streptococcus pneumoniae [23]): 0.12 µg/mL (≈ 0.212 µM)
MIC90 (Streptococcus pneumoniae [23]): 0.25 µg/mL (≈ 0.442 µM)

COc1c(N2C[C@@H]3CCCN[C@@H]3C2)c(F)cc2c(=O)c(C(=O)O)cn(C3CC3)c12 [MOXIFLOXACIN]
MIC [2]: 0.25 µg/mL (≈ 0.623 µM)
MIC50 [2]: 0.25 µg/mL (≈ 0.623 µM)
MIC90 [2]: 0.5 µg/mL (≈ 1.25 µM)
MIC50 (Staphylococcus [3]): 0.25 µg/mL (≈ 0.623 µM)
MIC90 (Staphylococcus [3]): 8 µg/mL (≈ 19.9 µM)
MIC (Staphylococcus aureus [4]): 8 µg/mL (≈ 19.9 µM)
MIC50 (Staphylococcus aureus [4]): 8 µg/mL (≈ 19.9 µM)
MIC90 (Staphylococcus aureus [4]): 8 µg/mL (≈ 19.9 µM)
Activity (Streptococcus pneumoniae [5]): 100%
MIC (Listeria monocytogenes [7]): 0.5 µg/mL (≈ 1.25 µM)
MIC50 (Listeria monocytogenes [7]): 0.5 µg/mL (≈ 1.25 µM)
MIC90 (Listeria monocytogenes [7]): 1 µg/mL (≈ 2.49 µM)
Activity (Staphylococcus aureus [24]): 0%
Activity (Staphylococcus [9]): 55%
MIC50 (Corynebacterium sp. [10]): 1 µg/mL (≈ 2.49 µM)
MIC90 (Corynebacterium sp. [10]): 8 µg/mL (≈ 19.9 µM)
MIC [11]: 0.25 µg/mL (≈ 0.623 µM)
MIC50 [11]: 0.25 µg/mL (≈ 0.623 µM)
MIC90 [11]: 0.5 µg/mL (≈ 1.25 µM)
MIC [12]: 0.25 µg/mL (≈ 0.623 µM)
MIC50 [12]: 0.25 µg/mL (≈ 0.623 µM)
MIC90 [12]: 0.5 µg/mL (≈ 1.25 µM)
MIC50 (Staphylococcus aureus [15]): 4 µg/mL (≈ 9.96 µM)
MIC90 (Staphylococcus aureus [15]): 4 µg/mL (≈ 9.96 µM)
MIC50 (Streptococcus mitis [16]): 0.25 µg/mL (≈ 0.623 µM)
Activity (Staphylococcus aureus [25]): 8%
Activity (Staphylococcus aureus [20]): 92%
MIC [21]: 0.25 µg/mL (≈ 0.623 µM)
MIC50 [21]: 0.25 µg/mL (≈ 0.623 µM)
MIC90 [21]: 0.5 µg/mL (≈ 1.25 µM)
Activity (Staphylococcus aureus [26]): 4%
MIC50 (Streptococcus pneumoniae [23]): 0.25 µg/mL (≈ 0.623 µM)
MIC90 (Streptococcus pneumoniae [23]): 0.25 µg/mL (≈ 0.623 µM)

CN[C@H](CC(C)C)C(=O)N[C@H]1C(=O)N[C@@H](CC(N)=O)C(=O)N[C@H]2C(=O)N[C@H]3C(=O)N[C@H](C(=O)N[C@H](C(=O)O)c4cc(O)cc(O)c4-c4cc3ccc4O)[C@H](O)c3ccc(c(Cl)c3)Oc3cc2cc(c3O[C@@H]2O[C@H](CO)[C@@H](O)[C@H](O)[C@H]2O[C@H]2C[C@](C)(N)[C@H](O)[C@H](C)O2)Oc2ccc(cc2Cl)[C@H]1O [VANCOMYCIN]
Activity [1]: 100%
MIC50 [2]: 0.25 µg/mL (≈ 0.173 µM)
MIC90 [2]: 0.25 µg/mL (≈ 0.173 µM)
MIC50 (Staphylococcus [3]): 1 µg/mL (≈ 0.69 µM)
MIC90 (Staphylococcus [3]): 2 µg/mL (≈ 1.38 µM)
MIC50 (Staphylococcus aureus [4]): 2 µg/mL (≈ 1.38 µM)
MIC90 (Staphylococcus aureus [4]): 4 µg/mL (≈ 2.76 µM)
Activity (Streptococcus pneumoniae [5]): 100%
MIC50 (Staphylococcus aureus [6]): 1 µg/mL (≈ 0.69 µM)
MIC90 (Staphylococcus aureus [6]): 1 µg/mL (≈ 0.69 µM)
MIC (Listeria monocytogenes [7]): 1 µg/mL (≈ 0.69 µM)
MIC50 (Listeria monocytogenes [7]): 1 µg/mL (≈ 0.69 µM)
MIC90 (Listeria monocytogenes [7]): 1 µg/mL (≈ 0.69 µM)
Activity (Staphylococcus aureus [24]): 52%
Activity [8]: 100%
Activity (Staphylococcus [9]): 100%
MIC50 (Corynebacterium sp. [10]): 0.25 µg/mL (≈ 0.173 µM)
MIC90 (Corynebacterium sp. [10]): 0.5 µg/mL (≈ 0.345 µM)
MIC [11]: 0.12 µg/mL (≈ 0.0828 µM)
MIC50 [11]: 0.12 µg/mL (≈ 0.0828 µM)
MIC90 [11]: 0.12 µg/mL (≈ 0.0828 µM)
MIC [12]: 0.12 µg/mL (≈ 0.0828 µM)
MIC50 [12]: 0.12 µg/mL (≈ 0.0828 µM)
MIC90 [12]: 0.5 µg/mL (≈ 0.345 µM)
MIC50 (Staphylococcus aureus [15]): 1 µg/mL (≈ 0.69 µM)
MIC90 (Staphylococcus aureus [15]): 2 µg/mL (≈ 1.38 µM)
MIC50 (Streptococcus mitis [16]): 1 µg/mL (≈ 0.69 µM)
Activity [17]: 100%
Activity (Staphylococcus aureus [25]): 96%
Activity [19]: 100%
Activity (Staphylococcus aureus [20]): 100%
MIC50 [21]: 0.25 µg/mL (≈ 0.173 µM)
MIC90 [21]: 0.25 µg/mL (≈ 0.173 µM)
MIC50 (Staphylococcus aureus [22]): 1 µg/mL (≈ 0.69 µM)
MIC90 (Staphylococcus aureus [22]): 1 µg/mL (≈ 0.69 µM)
Activity (Staphylococcus aureus [26]): 100%
MIC50 (Streptococcus pneumoniae [23]): 0.12 µg/mL (≈ 0.0828 µM)
MIC90 (Streptococcus pneumoniae [23]): 0.25 µg/mL (≈ 0.173 µM)
